Source: paper PMC9328826 (Journal of Food and Drug Analysis, 2016)

Columns and labels:
[1] = WST-8 cytotoxicity assay on NIH/3T3 cells; format: cell-based; details: mouse, NIH/3T3 embryonic fibroblast cells
Summary of the method: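 NIH/3T3 cells, cultured in HEPES-buffered E-MEM with 10% FBS at 37°C, 5% CO2, seeded at 2 × 10^3 cells/well. Exposed to test compound at 0.5–10 μM for 24 and 48 hours at 37°C, with 0.1% DMSO for control and cell-free blank. WST-8 added for 4 hours, then OD read at 450 nm. Viability given as % of control (n = 3); IC50 fitted from dose-response curve by Hill slope.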

caspase-9 = test: Caspase-9 activity, FAM-LEHD-FMK fluorescence probe; format: cell-based, human; details: HeLa, 24 hours; Compound 1 at 3 μM
Summary of the method: (§1)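 HeLa cells grown in E-MEM with 4.2 mM HEPES, 10% FBS, penicillin/streptomycin, 37°C, 5% CO2. 3 × 10^6 cells exposed to test compound at 3 μM for 24 hours, harvested, labelled 1 hour at 37°C with FAM-FLICA probe (DEVD-FMK caspase-3/7, LETD-FMK caspase-8, LEHD-FMK caspase-9), washed. Fluorescence at ex 485/em 530 nm on a plate reader, given as n-fold over control. Mean ± SD; Duncan test.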

caspase-8 = test: Caspase-8 activity, FAM-LETD-FMK fluorescence probe; format: cell-based, human; details: HeLa, 24 hours; Compound 1 at 3 μM
Summary of the method: as §1

caspase-3/7 = test: Caspase-3/7 activity, FAM-DEVD-FMK fluorescence probe; format: cell-based, human; details: HeLa, 24 hours; Compound 1 at 3 μM
Summary of the method: as §1

[2] = tested on: mitochondria membrane potential of HeLa cells; test: JC-1 assay of mitochondria membrane potential; format: cell-based, human; details: 10 μM, 48 hours, untreated cells 294
Summary of the method: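 5 × 10^5 HeLa cells exposed to test compound at 3 μM for 24 and 48 hours, or to a reference drug at 10 μM. Stained with JC-1 for 30 minutes at 37°C, then washed. Green signal read at ex 485/em 530 nm on a plate reader. Red fluorescence (ex 520/em 595 nm) imaged by microscopy at ×400, with intensity quantified from the images. Mean ± SD; Duncan test.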

K562/ADM cell line = details: read-out: IC50, cytotoxic activity on K562/ADM cell line; 72 hours ref 11; cited from earlier work
HT-29 cell line = details: read-out: IC50, cytotoxic activity on HT-29 cell line; 72 hours ref 19; cited from earlier work

Which results are given for `C=C1C(=O)O[C@H]2[C@H]1[C@H](OC(=O)[C@@]1(C)O[C@H]1C)[C@@H](OC(C)=O)/C(C(=O)OC)=C\CC[C@@]1(C)O[C@H]21` [Compound 3, Enhydrin]?
IC50 at 24 h [1]: 2700 nM; IC50 at 48 h [1]: 1530 nM

What does the source list for `C=C1C(=O)O[C@@H]2/C=C(\C)CC/C=C(/C(=O)OC)[C@H](OC(C)=O)[C@@H](OC(=O)[C@]3(C)O[C@@H]3C)[C@@H]12` [Compound 4, Uvedalin]?
increase of caspase-9 activity against control (caspase-9): 3.17 fold; IC50 at 24 h [1]: 5290 nM; IC50 at 48 h [1]: 2660 nM; increase of caspase-8 activity against control (caspase-8): 1.47 fold; increase of caspase-3/7 activity against control (caspase-3/7): 2.34 fold

With `COc1cc([C@@H]2c3cc4c(cc3[C@@H](O[C@@H]3O[C@@H]5CO[C@@H](C)O[C@H]5[C@H](O)[C@H]3O)[C@H]3COC(=O)[C@H]23)OCO4)cc(OC)c1O` [Etoposide] as the compound, how does the “increase of caspase-9 activity against control” value (caspase-9) read?
Its value is 3.96 fold.

What about the IC50 at 24 h [1] of the same compound?
The IC50 at 24 h was 7430 nM.

And the IC50 at 48 h [1]?
The IC50 at 48 h was 820 nM.

And the “increase of caspase-8 activity against control” value (caspase-8)?
The value was 3.18 fold.

What about the “red fluorescence intensity (RFI), JC-1” value [2] of the same compound?
Its value is 17.56.

What about the “increase of caspase-3/7 activity against control” value (caspase-3/7) of the same compound?
Its value is 3.88 fold.

What does the source list for `CO[C@@]12[C@H](COC(N)=O)C3=C(C(=O)C(C)=C(N)C3=O)N1C[C@@H]1N[C@@H]12` [Mitomycin C]?
IC50 at 24 h [1]: 4430 nM; IC50 at 48 h [1]: 1260 nM

For `C=C1C(=O)O[C@H]2[C@H]1CC/C(C)=C/CC[C@@]1(C)O[C@@H]21` [Parthenolide], which IC50 at 24 h [1] is on record?
Its IC50 at 24 h is 12300 nM.

What about the IC50 at 48 h [1] of the same compound?
The IC50 at 48 h was 8950 nM.

For `CC(=O)O[C@H]1C(=O)[C@@]2(C)[C@H]([C@H](OC(=O)c3ccccc3)[C@]3(O)C[C@H](OC(=O)[C@H](O)[C@@H](NC(=O)c4ccccc4)c4ccccc4)C(C)=C1C3(C)C)[C@]1(OC(C)=O)CO[C@@H]1C[C@@H]2O` [Taxol], which IC50 at 24 h [1] is on record?
The IC50 at 24 h was 390 nM.

What about the IC50 at 48 h [1] of the same compound?
The IC50 at 48 h was 120 nM.

Which IC50 (K562/ADM cell line) does the source give for `C=C1CC[C@H]2C(OC(=O)[C@@H]2C)[C@H]2[C@@H]1CC(=O)[C@@H]2CC=C1CC[C@H]2C(=C)[C@H](O)C[C@@H]3[C@H](OC(=O)[C@H]3C)[C@@H]12` (stereo partly drawn) [biguaiascorzolide A] here?
The IC50 was 39800 nM.

With rufescenolide C as the compound, how does the IC50 (HT-29 cell line) read?
Its IC50 is 150 nM.
